ChEMBL document CHEMBL3414458, “Discovery of novel 2,5-dioxoimidazolidine-based P2X(7) receptor antagonists as constrained analogues of KN62” (J Med Chem, 2015)
The source made the active and inactive calls. The rule behind the calls is not given here.

Columns and labels:
[1] = molecular target: T1, P2X purinoceptor 7 (Homo sapiens) (UniProt Q99572); assay: Antagonist activity at recombinant human P2X7 receptor expressed in HEK293 cells assessed as inhibition of BzATP-induced intracellular ethidium bromide uptake at 10 uM after 2 hrs by fluorescence assay; format: cell-based
T1 sequence (whole entry): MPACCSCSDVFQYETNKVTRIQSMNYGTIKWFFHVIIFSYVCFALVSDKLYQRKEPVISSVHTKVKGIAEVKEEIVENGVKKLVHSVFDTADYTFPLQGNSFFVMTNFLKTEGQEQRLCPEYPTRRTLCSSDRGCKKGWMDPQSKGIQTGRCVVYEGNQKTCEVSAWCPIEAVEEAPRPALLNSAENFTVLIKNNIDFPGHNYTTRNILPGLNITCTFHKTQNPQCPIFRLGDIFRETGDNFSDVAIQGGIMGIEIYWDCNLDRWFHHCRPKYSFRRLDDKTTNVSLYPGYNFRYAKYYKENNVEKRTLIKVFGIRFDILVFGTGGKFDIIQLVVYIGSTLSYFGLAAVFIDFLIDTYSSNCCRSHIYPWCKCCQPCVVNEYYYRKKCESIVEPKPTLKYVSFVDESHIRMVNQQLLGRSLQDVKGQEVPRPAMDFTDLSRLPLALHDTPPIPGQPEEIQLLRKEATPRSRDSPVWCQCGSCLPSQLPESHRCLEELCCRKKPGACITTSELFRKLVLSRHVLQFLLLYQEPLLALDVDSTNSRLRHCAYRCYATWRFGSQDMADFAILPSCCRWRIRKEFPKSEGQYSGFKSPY

[2] = molecular target: T2, P2X purinoceptor 7 (Homo sapiens, UniProt Q99572); assay: Antagonist activity at recombinant human P2X7 receptor expressed in HEK293 cells assessed as inhibition of BzATP-induced intracellular ethidium bromide uptake after 2 hrs by fluorescence assay; format: cell-based
T2 sequence (Q99572 whole entry): T1 sequence (whole entry)
How it was run: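 Human HEK293 cells stably expressing recombinant human P2X7; ethidium accumulation stimulated by BzATP was measured.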

[3] = molecular target: T2, P2X purinoceptor 7; assay: Antagonist activity at P2X7 receptor in LPS/IFN-gamma-differentiated human THP1 cells assessed as inhibition of BzATP-induced IL-1beta release preincubated for 30 mins followed by BzATP induction measured after 30 mins by ELISA; format: cell-based, THP-1
How it was run: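 Human THP-1 monocytes, LPS-primed, stimulated with BzATP; IL-1β release measured by ELISA. Active compounds were screened at 1 µM, and full concentration-response curves were run to obtain IC50.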

[4] = molecular target: T1, P2X purinoceptor 7 (Homo sapiens); assay: Antagonist activity at P2X7 receptor in LPS/IFN-gamma-differentiated human THP1 cells assessed as inhibition of BzATP-induced IL-1beta release at 1 uM preincubated for 30 mins followed by BzATP induction measured after 30 mins by ELISA relative to control; format: cell-based; conditions: THP-1
How it was run: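 LPS-primed THP-1 human monocytes were stimulated with BzATP, and IL-1β release was measured by ELISA. Test compound was given at a single concentration of 1 µM, and results are expressed as percent inhibition of BzATP-induced IL-1β release.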

Structure (SMILES) | inhibition [1] | IC50 [2] [nM] | IC50 [3] [nM] | inhibition [4] [%]
O=C1NC(=O)N(C2CCN(C(=O)c3ccc(Cl)c(C(F)(F)F)c3)CC2)C1c1ccc(OS(=O)(=O)c2cccc3cnccc23)cc1 (racemic) | 30% |  |  | 
CCCN1C(=O)C(Cc2ccc(OS(=O)(=O)c3cccc4cnccc34)cc2)N(C2CCN(C(=O)c3ccc(Cl)c(C(F)(F)F)c3)CC2)C1=O (racemic) |  | 1670 |  | 
CN([C@@H](Cc1ccc(OS(=O)(=O)c2cccc3cnccc23)cc1)C(=O)N1CCN(c2ccccc2)CC1)S(=O)(=O)c1cccc2cnccc12 |  |  | 143 | 
O=C1NC(=O)N(C2CCN(C(=O)c3ccc(F)c(F)c3)CC2)C1Cc1ccc(OS(=O)(=O)c2cccc3cnccc23)cc1 (racemic) |  | 217 | 81 | 
O=C1NC(=O)N(C2CCN(C(=O)C3CCCCC3)CC2)C1Cc1ccc(OS(=O)(=O)c2cccc3cnccc23)cc1 (racemic) |  | 133 | 80 | 
CC12CC3CC(C)(C1)CC(C(=O)N1CCC(N4C(=O)NC(=O)C4Cc4ccc(OS(=O)(=O)c5cccc6cnccc56)cc4)CC1)(C3)C2 (racemic) |  | 99 | 81 | 
O=C1NC(=O)N(C2CCN(C(=O)c3ccc(Cl)c(Cl)c3)CC2)C1Cc1ccc(OS(=O)(=O)c2cccc3cnccc23)cc1 (racemic) |  | 73 | 72 | 
CC(C)(C)OC(=O)N1CCC(N2C(=O)NC(=O)C2Cc2ccc(OS(=O)(=O)c3cccc4cnccc34)cc2)CC1 (racemic) |  | 355 |  | 59
CCC(=O)N1CCC(N2C(=O)NC(=O)C2Cc2ccc(OS(=O)(=O)c3cccc4cnccc34)cc2)CC1 (racemic) |  | 11700 |  | 48
O=C1NC(=O)N(CC2CCNCC2)C1Cc1ccc(OS(=O)(=O)c2cccc3cnccc23)cc1 (racemic) | inactive |  |  | 
O=C1NC(=O)N(C2CCN(Cc3ccccc3)CC2)C1Cc1ccc(OS(=O)(=O)c2cccc3cnccc23)cc1 (racemic) |  | 1620 |  | 
O=C1C(Cc2ccc(OS(=O)(=O)c3cccc4cnccc34)cc2)N(CC2CCN(Cc3ccccc3)CC2)C(=O)N1Cc1cccc2cnccc12 (racemic) |  | 8960 |  | 42
O=C1NC(=O)N(C2CCN(C(=O)c3cccc(Cl)c3)CC2)C1Cc1ccc(OS(=O)(=O)c2cccc3cnccc23)cc1 (racemic) |  | 220 | 313 | 
O=C1NC(=O)N(C2CCN(C(=O)c3ccc(Cl)cc3F)CC2)C1Cc1ccc(OS(=O)(=O)c2cccc3cnccc23)cc1 (racemic) |  | 423 | 253 | 
O=C1NC(=O)N(C2CCN(C(=O)CC34CC5CC(CC(C5)C3)C4)CC2)C1c1ccc(OS(=O)(=O)c2cccc3cnccc23)cc1 (racemic) | 46% |  |  | 
O=C1NC(=O)N(CCC2CCN(C(=O)c3ccccc3)CC2)C1Cc1ccc(OS(=O)(=O)c2cccc3cnccc23)cc1 (racemic) |  | 4990 |  | 33
CC(C)(C)C(=O)N1CCC(N2C(=O)NC(=O)C2Cc2ccc(OS(=O)(=O)c3cccc4cnccc34)cc2)CC1 (racemic) |  | 5650 |  | 49
O=C1NC(=O)[C@H](Cc2ccc(OS(=O)(=O)c3cccc4cnccc34)cc2)N1 | inactive |  |  | 
O=C1N[C@@H](Cc2ccc(OS(=O)(=O)c3cccc4cnccc34)cc2)C(=O)N1Cc1cccc2cnccc12 |  | 12200 |  | 52
CC(C)(C)OC(=O)N1CCC(CN2C(=O)N(Cc3cccc4cnccc34)C(=O)C2Cc2ccc(OS(=O)(=O)c3cccc4cnccc34)cc2)CC1 (racemic) |  | 1970 |  | 44
O=C1NC(=O)N(C2CCN(C(=O)c3ccc(Cl)c(C(F)(F)F)c3)CC2)C1Cc1ccc(OS(=O)(=O)c2cccc3cnccc23)cc1 (stereo in doubt; (+)-21w) |  | 168 | 98 | 
O=C1NC(=O)N(CC2CCN(Cc3ccccc3)CC2)C1Cc1ccc(OS(=O)(=O)c2cccc3cnccc23)cc1 (racemic) |  | 1820 |  | 52
O=C1NC(=O)N(C2CCN(CC34CC5CC(CC(C5)C3)C4)CC2)C1Cc1ccc(OS(=O)(=O)c2cccc3cnccc23)cc1 (racemic) |  | 2290 |  | 49
CC(C)CC(=O)N1CCC(N2C(=O)NC(=O)C2Cc2ccc(OS(=O)(=O)c3cccc4cnccc34)cc2)CC1 (racemic) |  | 4880 |  | 45

Structure (SMILES) | inhibition [1] | IC50 [2] [nM] | IC50 [3] [nM] | inhibition [4] [%]
O=C1NC(=O)N(C2CCN(C(=O)c3ccc(F)cc3)CC2)C1Cc1ccc(OS(=O)(=O)c2cccc3cnccc23)cc1 (racemic) |  | 913 |  | 
O=C1NC(=O)N(C2CCN(C(=O)C34CC5CC(CC(C5)C3)C4)CC2)C1Cc1ccc(OS(=O)(=O)c2cccc3cnccc23)cc1 (racemic) |  | 23 | 14 | 
CCN1C(=O)C(Cc2ccc(OS(=O)(=O)c3cccc4cnccc34)cc2)N(C2CCN(C(=O)c3ccc(Cl)c(C(F)(F)F)c3)CC2)C1=O (racemic) |  | 847 |  | 
O=C1NC(=O)N(Cc2cccc3cnccc23)C1Cc1ccc(OS(=O)(=O)c2cccc3cnccc23)cc1 (racemic) |  | 3820 |  | 38
CC(C)(C)OC(=O)N1CCC(CN2C(=O)C(Cc3ccc(OS(=O)(=O)c4cccc5cnccc45)cc3)N(Cc3cccc4cnccc34)C2=O)CC1 (racemic) |  | 12000 |  | 50
O=C1NC(=O)N(CC2CCN(C(=O)c3ccccc3)CC2)C1Cc1ccc(OS(=O)(=O)c2cccc3cnccc23)cc1 (racemic) |  | 789 |  | 59
CC(C)(C)OC(=O)N1CCC(CCN2C(=O)NC(=O)C2Cc2ccc(OS(=O)(=O)c3cccc4cnccc34)cc2)CC1 (racemic) |  | 1010 |  | 54
CN1C(=O)C(Cc2ccc(OS(=O)(=O)c3cccc4cnccc34)cc2)N(C2CCN(C(=O)c3ccc(Cl)c(C(F)(F)F)c3)CC2)C1=O (racemic) |  | 542 |  | 
CCCC(=O)N1CCC(N2C(=O)NC(=O)C2Cc2ccc(OS(=O)(=O)c3cccc4cnccc34)cc2)CC1 (racemic) |  | 8770 |  | 37
O=C1NC(=O)N(C2CCN(C(=O)CC3CC4CCC3C4)CC2)C1Cc1ccc(OS(=O)(=O)c2cccc3cnccc23)cc1 (racemic) |  | 109 | 29 | > 95
CC(C)C(=O)N1CCC(N2C(=O)NC(=O)C2Cc2ccc(OS(=O)(=O)c3cccc4cnccc34)cc2)CC1 (racemic) |  | 7220 |  | 33
CC(C)(C)OC(=O)N1CCC(CN2C(=O)N[C@@H](Cc3ccc(OS(=O)(=O)c4cccc5cnccc45)cc3)C2=O)CC1 |  | 7720 |  | 45
O=C1NC(=O)N(C2CCN(C(=O)c3ccc(Cl)cc3)CC2)C1Cc1ccc(OS(=O)(=O)c2cccc3cnccc23)cc1 (racemic) |  | 133 | 192 | 
CC(C)N1C(=O)C(Cc2ccc(OS(=O)(=O)c3cccc4cnccc34)cc2)N(C2CCN(C(=O)c3ccc(Cl)c(C(F)(F)F)c3)CC2)C1=O (racemic) |  | 3240 |  | 
O=C1NC(=O)N(CCC2CCN(Cc3ccccc3)CC2)C1Cc1ccc(OS(=O)(=O)c2cccc3cnccc23)cc1 (racemic) |  | 5730 |  | 
CC(C)(C)OC(=O)N1CCC(CN2C(=O)NC(=O)C2Cc2ccc(OS(=O)(=O)c3cccc4cnccc34)cc2)CC1 (racemic) |  | 885 |  | 60
O=C1NC(=O)N(C2CCN(C(=O)C34CC5CC(CC(Br)(C5)C3)C4)CC2)C1Cc1ccc(OS(=O)(=O)c2cccc3cnccc23)cc1 (racemic) |  | 30 | 27 | > 95
O=C1NC(=O)N(C2CCN(C(=O)c3ccc(Cl)c(C(F)(F)F)c3)CC2)C1Cc1ccc(OS(=O)(=O)c2cccc3cnccc23)cc1 (single isomer, unassigned; (-)) |  | 54 | 9 | 
O=C1NC(=O)N(C2CCN(C(=O)C34CC5CC(CC3C5)C4)CC2)C1Cc1ccc(OS(=O)(=O)c2cccc3cnccc23)cc1 (racemic) |  | 69 | 49 | > 95
O=C1NC(=O)N(C2CCN(C(=O)c3ccccc3)CC2)C1Cc1ccc(OS(=O)(=O)c2cccc3cnccc23)cc1 (racemic) |  | 574 |  | 60
O=C1NC(=O)N(C2CCN(C(=O)c3ccccc3Cl)CC2)C1Cc1ccc(OS(=O)(=O)c2cccc3cnccc23)cc1 (racemic) |  | 666 |  | 68
COc1ccc(C(=O)N2CCC(N3C(=O)NC(=O)C3Cc3ccc(OS(=O)(=O)c4cccc5cnccc45)cc3)CC2)cc1OC (racemic) |  | 3760 |  | 52
O=C1NC(=O)N(C2CCN(C(=O)CC34CC5CC(CC(C5)C3)C4)CC2)C1Cc1ccc(OS(=O)(=O)c2cccc3cnccc23)cc1 (racemic) |  | 84 | 15 | > 95
